Reference: ChEMBL document CHEMBL3758120, “Synthesis and Mechanism Studies of 1,3-Benzoazolyl Substituted Pyrrolo[2,3-b]pyrazine Derivatives as Nonintercalative Topoisomerase II Catalytic Inhibitors” (J Med Chem, 2016)
Calls of active or inactive are those of the source. The rule behind the calls is not given here.

Legend:
HL-60 [1] = test: Induction of apoptosis in human HL60 cells assessed as viable cells at 0.5 uM after 24 hrs by annexin V-FITC/propidium iodide staining-based flow cytometric analysis (reference value: 97.75%); assay type: functional; conditions: HL-60, 24 h, read-out: Activity
Procedure, shortened: (§1)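 HL-60 cells at 5.0 × 10^5 cells/ml treated for 12 h (0.5–2 μM) or 24 h (0.25–1 μM), washed twice in cold PBS, resuspended in binding buffer, stained with annexin V-FITC and propidium iodide for 15 min in the dark, analysed by flow cytometry within 1 h; quadrants define live, early and late apoptotic cells. Three repeats.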

HL-60 [2] = test: Induction of apoptosis in human HL60 cells assessed as late apoptotic cells at 0.5 uM after 12 hrs by annexin V-FITC/propidium iodide staining-based flow cytometric analysis (reference value: 0.17 to 0.18%); assay type: functional; procedure, shortened: as §1
HL-60 [3] = test: Induction of apoptosis in human HL60 cells assessed as late apoptotic cells at 0.5 uM after 24 hrs by annexin V-FITC/propidium iodide staining-based flow cytometric analysis (reference value: 1.64%); assay type: functional; procedure, shortened: as §1
HL-60 [4] = test: Induction of apoptosis in human HL60 cells assessed as dead cells at 1 uM after 24 hrs by annexin V-FITC/propidium iodide staining-based flow cytometric analysis (reference value: 0.12%); assay type: functional
HL-60 [5] = test: Induction of apoptosis in human HL60 cells assessed as late apoptotic cells at 1 uM after 12 hrs by annexin V-FITC/propidium iodide staining-based flow cytometric analysis (reference value: 0.17 to 0.18%); assay type: functional; procedure, shortened: as §1
HL-60 [6] = test: Induction of apoptosis in human HL60 cells assessed as early apoptotic cells at 1 uM after 24 hrs by annexin V-FITC/propidium iodide staining-based flow cytometric analysis (reference value: 0.5%); assay type: functional; procedure, shortened: as §1
[7] = target: T1, DNA topoisomerase 2-alpha (Homo sapiens, UniProt P11388); test: Inhibition of purified human topoisomerase 2 catalytic activity using supercoiled pBR322 DNA as substrate assessed as inhibition of etoposide-induced linear DNA formation at 20 uM pre-incubated before etoposide addition by agarose gel electrophoresis
T1 sequence (P11388 whole entry): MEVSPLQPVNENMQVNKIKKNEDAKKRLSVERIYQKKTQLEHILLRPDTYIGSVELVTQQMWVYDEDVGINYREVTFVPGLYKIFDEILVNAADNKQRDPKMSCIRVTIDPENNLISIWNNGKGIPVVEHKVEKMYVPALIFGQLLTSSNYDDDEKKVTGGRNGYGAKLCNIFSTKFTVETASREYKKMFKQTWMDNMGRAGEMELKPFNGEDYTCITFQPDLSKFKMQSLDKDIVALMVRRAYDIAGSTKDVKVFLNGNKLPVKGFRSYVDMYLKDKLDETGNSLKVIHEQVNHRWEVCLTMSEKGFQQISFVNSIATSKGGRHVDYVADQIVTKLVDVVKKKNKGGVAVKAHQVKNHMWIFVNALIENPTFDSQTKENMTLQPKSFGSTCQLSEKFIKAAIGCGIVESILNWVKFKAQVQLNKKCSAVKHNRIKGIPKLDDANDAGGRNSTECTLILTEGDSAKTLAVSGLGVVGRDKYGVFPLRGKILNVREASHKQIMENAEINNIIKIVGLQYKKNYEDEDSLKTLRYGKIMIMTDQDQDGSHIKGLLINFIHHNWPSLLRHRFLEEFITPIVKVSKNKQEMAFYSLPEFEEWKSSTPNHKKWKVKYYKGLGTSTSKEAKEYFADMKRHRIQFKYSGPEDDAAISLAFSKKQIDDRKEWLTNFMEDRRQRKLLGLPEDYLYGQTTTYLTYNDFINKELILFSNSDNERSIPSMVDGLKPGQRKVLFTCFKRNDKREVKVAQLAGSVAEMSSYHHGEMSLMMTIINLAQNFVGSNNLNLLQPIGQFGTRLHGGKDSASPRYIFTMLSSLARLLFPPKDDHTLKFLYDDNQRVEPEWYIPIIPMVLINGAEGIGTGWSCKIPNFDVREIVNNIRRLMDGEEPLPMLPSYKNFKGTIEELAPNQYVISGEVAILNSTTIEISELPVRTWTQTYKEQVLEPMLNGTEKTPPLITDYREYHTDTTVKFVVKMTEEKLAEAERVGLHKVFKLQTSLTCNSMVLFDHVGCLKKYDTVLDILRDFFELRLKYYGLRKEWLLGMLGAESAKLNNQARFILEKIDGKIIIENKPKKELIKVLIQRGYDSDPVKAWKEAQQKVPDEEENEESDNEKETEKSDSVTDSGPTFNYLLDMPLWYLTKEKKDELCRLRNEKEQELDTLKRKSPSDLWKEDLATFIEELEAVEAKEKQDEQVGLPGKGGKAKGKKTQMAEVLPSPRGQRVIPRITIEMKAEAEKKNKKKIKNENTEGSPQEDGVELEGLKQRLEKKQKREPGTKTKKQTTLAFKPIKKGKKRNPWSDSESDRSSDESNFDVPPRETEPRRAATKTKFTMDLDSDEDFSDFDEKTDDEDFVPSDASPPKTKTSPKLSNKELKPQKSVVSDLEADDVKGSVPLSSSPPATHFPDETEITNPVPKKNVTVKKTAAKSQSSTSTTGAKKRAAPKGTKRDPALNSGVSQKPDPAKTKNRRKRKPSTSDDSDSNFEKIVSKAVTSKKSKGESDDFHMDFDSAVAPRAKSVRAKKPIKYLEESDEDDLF
Procedure, shortened: (§2)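 Human Topo II (6 units) with 0.1 μg supercoiled pBR322 in 50 mM Tris-HCl pH 8.0, 150 mM NaCl, 10 mM MgCl2, 2 mM ATP, 0.5 mM DTT, 30 μg/ml BSA; compounds at 20 μM, etoposide 100 μM. After 6 min at 37 °C, complexes trapped with SDS then EDTA, proteinase K 30 min at 45 °C, heated 72 °C 2 min, run on 1% agarose; linear DNA scored. Antagonism tested by compound pretreatment before etoposide.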

HEK293 = test: Cytotoxicity against HEK293 cells after 48 hrs by MTT assay; assay type: cell-based; conditions: Homo sapiens, HEK293, 48 h
[8] = target: T1, DNA topoisomerase 2-alpha; test: Inhibition of purified human topoisomerase 2 using supercoiled pBR322 DNA as substrate assessed as linear DNA formation at 20 uM incubated for 6 mins by agarose gel electrophoresis; procedure, shortened: as §2
K562 = test: Antiproliferative activity against human K562 cells after 48 hrs by MTT assay; assay type: functional, cell-based; conditions: K562, 48 h
Procedure, shortened: (§3)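 Cells seeded at 5000 per well and left overnight, then exposed to increasing concentrations (0-50 μM) for 48 h. […] HL-60/MX2 is a mitoxantrone-selected HL-60 derivative with reduced Topo IIα/β.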

HL-60 [9] = test: Induction of apoptosis in human HL60 cells assessed as viable cells at 0.25 uM after 24 hrs by annexin V-FITC/propidium iodide staining-based flow cytometric analysis (reference value: 97.75%); assay type: functional; conditions: HL-60, 24 h, read-out: Activity; procedure, shortened: as §1
[10] = target: T2, DNA topoisomerase 1 (Homo sapiens) (UniProt P11387); test: Inhibition of recombinant human topoisomerase 1-mediated relaxation of supercoiled pBR322 DNA at 50 uM incubated for 30 mins by agarose gel electrophoresis
T2 sequence (whole entry): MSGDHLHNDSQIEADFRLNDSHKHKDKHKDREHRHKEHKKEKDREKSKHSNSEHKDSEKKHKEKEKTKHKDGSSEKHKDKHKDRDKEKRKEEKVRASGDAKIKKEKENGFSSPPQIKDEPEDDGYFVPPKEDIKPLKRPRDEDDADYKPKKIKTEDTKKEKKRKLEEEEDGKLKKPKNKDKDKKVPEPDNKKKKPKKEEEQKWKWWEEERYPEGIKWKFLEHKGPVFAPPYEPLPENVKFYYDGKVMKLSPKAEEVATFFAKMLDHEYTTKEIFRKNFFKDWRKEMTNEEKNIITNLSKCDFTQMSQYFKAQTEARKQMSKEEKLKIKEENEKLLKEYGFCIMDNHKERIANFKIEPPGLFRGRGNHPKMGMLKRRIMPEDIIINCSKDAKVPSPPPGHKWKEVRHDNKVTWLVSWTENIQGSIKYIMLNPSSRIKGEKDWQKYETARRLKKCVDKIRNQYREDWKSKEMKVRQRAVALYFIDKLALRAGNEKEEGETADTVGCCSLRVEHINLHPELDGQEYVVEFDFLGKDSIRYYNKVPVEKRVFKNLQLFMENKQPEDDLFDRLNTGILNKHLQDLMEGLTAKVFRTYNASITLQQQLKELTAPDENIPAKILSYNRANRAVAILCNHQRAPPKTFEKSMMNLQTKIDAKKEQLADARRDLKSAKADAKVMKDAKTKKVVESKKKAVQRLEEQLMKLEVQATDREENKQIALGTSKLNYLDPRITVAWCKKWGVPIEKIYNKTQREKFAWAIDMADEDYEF
Procedure, shortened: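 Supercoiled pBR322 relaxed by Topo I with compound, incubated 30 min at 37 °C, stopped with 1% SDS dye, run on 1% agarose 1 h at 90 V in TAE, stained and imaged under UV; camptothecin as reference.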

HL-60 [11] = test: Induction of apoptosis in human HL60 cells assessed as dead cells at 1 uM after 12 hrs by annexin V-FITC/propidium iodide staining-based flow cytometric analysis (reference value: 0.12 to 0.15%); assay type: functional
[12] = Antiproliferative activity against human HL60/MX2 cells after 48 hrs by MTT assay; assay type: functional, cell-based; conditions: HL60/MX2, 48 h; procedure, shortened: as §3
[13] = target: T1, DNA topoisomerase 2-alpha; test: Inhibition of purified human topoisomerase 2-mediated relaxation of supercoiled pBR322 DNA at 20 uM incubated for 30 mins by agarose gel electrophoresis
Procedure, shortened: (§4)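 Reactions contained 0.2 μg supercoiled pBR322 in 50 mM Tris-HCl pH 8.0, 150 mM NaCl, 10 mM MgCl2, 0.5 mM DTT, 30 μg/ml BSA, normally 2 mM ATP (1, 2 or 4 mM in ATP-competition runs). Started with 1 U human Topo II, 30 min at 37 °C, stopped with sarcosyl buffer, run on 1% agarose 1.5 h at 75 V, gel-stained and imaged under UV.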

HL-60 [14] = test: Induction of apoptosis in human HL60 cells assessed as early apoptotic cells at 0.5 uM after 24 hrs by annexin V-FITC/propidium iodide staining-based flow cytometric analysis (reference value: 0.5%); assay type: functional; procedure, shortened: as §1
A549 = test: Antiproliferative activity against human A549 cells after 48 hrs by MTT assay; assay type: functional, cell-based; conditions: A549, 48 h; procedure, shortened: as §3
[15] = target: T1, DNA topoisomerase 2-alpha; test: Inhibition of purified human topoisomerase 2-mediated relaxation of supercoiled pBR322 DNA at 50 uM incubated for 30 mins in presence of 1 mM ATP by agarose gel electrophoresis; procedure, shortened: as §4
[16] = target: T1, DNA topoisomerase 2-alpha; conditions: HL-60, 5 uM

SMILES	viability at 0.5 µM (HL-60 [1])	Activity (HL-60 [2])	Activity (HL-60 [3])	Activity (HL-60 [4])	Activity (HL-60 [5])	Activity (HL-60 [6])	inhibition [7]	IC50 (HEK293)	inhibition [8]	IC50 (K562)	viability at 0.25 µM (HL-60 [9])	inhibition [10]	Activity (HL-60 [11])	IC50 [12]	inhibition [13]	Activity (HL-60 [14])	IC50 (A549)	IC50 [15]	inhibition [16]
CCN(CC)CCCCn1c(N)c(-c2nc3ccccc3[nH]2)c2nc(C#N)c(C#N)nc21	78.7%	0.21%	17.65%	12.63%	1.19%	9.38%	Active	5.37 µM	inactive	1.44 µM	99.2%	inactive	0.25%	1.55 µM	Active	3.24%	5.75 µM	–	–
CN(C)CCCCn1c(N)c(-c2nc3ccccc3[nH]2)c2nc(C#N)c(C#N)nc21	13.9%	0.21%	79.38%	8.31%	0.39%	0.53%	Active	4.16 µM	inactive	1.43 µM	99%	inactive	0.11%	1.78 µM	Active	4.45%	8.24 µM	0.9 µM	inactive
